Laboratory results published in ChEMBL document CHEMBL1128226, “Phosphinyl acid-based bisubstrate analog inhibitors of Ras farnesyl protein transferase” (J Med Chem, 1995).

How the values were obtained:
[1] = target: T1, Protein farnesyltransferase (Homo sapiens, UniProt P49354+P49356); assay: Inhibition of Ras Farnesyltransferase enzyme from pig brain; set-up: species or system Sus scrofa; conditions: target entry is the homologue from another species; read-out: I50
Summary of the method: (§1)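 Pig brain FPT purified about 2000-fold over crude cytosol. Reaction contains 1 μM [3H]FPP, 7 μM recombinant p21 H-Ras (E. coli, partially purified), 25 mM MgCl2, 10 mM DTT and 100 mM HEPES 7.4, with inhibitor usually 360 to 0.02 μM. Run 1 h at 37 °C, then SDS/TCA precipitation, filtration and scintillation counting. Triplicate points; IC50 from % control vs log concentration; each compound tested at least twice.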

[2] = target: Geranylgeranyl transferase type I (Homo sapiens, UniProt P49354+P53609); assay: Inhibition of Geranylgeranyl transferase type I from porcine brain tissue; set-up: species or system Sus scrofa; conditions: target entry is the homologue from another species; read-out: I50
Summary of the method: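 Porcine brain GGT-I, partially purified; substrates 12 μM bacterially expressed p21 rasCVLL and 0.5 μM [3H]GGPP (19.3 Ci/mmol), with 10 mM DTT, 5 mM MgCl2, 5 μM ZnCl2, 100 mM HEPES pH 7.4. Incubated 1 h at 37 °C. Protein precipitated with SDS/TCA, filtered, radioactivity counted. Triplicates, SEM reported; IC50 determined.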

[3] = test system: Geranylgeranyl transferase type I (Sus scrofa); assay: Inhibition of Geranylgeranyl transferase type I from porcine brain tissue; 'a' indicates prodrug
[4] = target: T1, Protein farnesyltransferase; assay: Inhibition of Ras Farnesyltransferase obtained from pig brain; 'a' indicates prodrug; set-up: species or system Sus scrofa; conditions: target entry is the homologue from another species; summary of the method: as §1
[5] = target: T1, Protein farnesyltransferase; assay: Inhibition of Ras Farnesyltransferase from pig brain; set-up: species or system Sus scrofa; conditions: target entry is the homologue from another species; read-out: I50; summary of the method: as §1

Row | Compound | IC50 [1] | IC50 [2] | I50 [3] | I50 [4] | IC50 [5]
1 | COC(=O)[C@H](CCSC)NC(=O)[C@@H](NC(=O)[C@@H](NC(=O)COP(=O)(O)C/C=C(\C)CC/C=C(\C)CCC=C(C)C)C(C)C)C(C)C | – | – | Prepared and evaluated as prodrugs | Prepared and evaluated as prodrugs | –
2 | CSCC[C@H](NC(=O)[C@@H](NC(=O)[C@@H](NC(=O)CCP(=O)(O)C/C=C(\C)CC/C=C(\C)CCC=C(C)C)C(C)C)C(C)C)C(=O)O | – | 21 µM | – | – | 0.006 µM

Other lines, results leading:

Row | IC50 [1] | IC50 [2] | I50 [3] | I50 [4] | IC50 [5] | Compound
3 | 0.0062 µM | 10 µM | – | – | – | CSCC[C@H](NC(=O)[C@@H](NC(=O)[C@@H](NC(=O)COP(=O)(O)C/C=C(\C)CC/C=C(\C)CCC=C(C)C)C(C)C)C(C)C)C(=O)O
4 | 0.06 µM | 59 µM | – | – | – | CC(C)=CCC/C(C)=C/CC/C(C)=C/CP(=O)(O)OCC(=O)N[C@H](C(=O)N[C@@H](CC(C)C)C(=O)N[C@@H](CO)C(=O)O)C(C)C
5 | – | – | Prepared and evaluated as prodrugs | Prepared and evaluated as prodrugs | – | COC(=O)[C@H](CCSC)NC(=O)[C@@H](NC(=O)[C@@H](NC(=O)CCP(=O)(O)C/C=C(\C)CC/C=C(\C)CCC=C(C)C)C(C)C)C(C)C
